Test results as given in publication PMC4767637 (Journal of molecular biology, 2016).
Numbering of substitutions follows the chain as printed. Numbers in names are those of the source.

Assays:
pSTAT3 homodimer [1] = test: van't Hoff analysis of pSTAT3 monomer-dimer equilibrium by HMQC; type: binding, human; details: 25-45 °C, 700 MHz
In short: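 His-tagged pSTAT3 (127-711), co-expressed with tyrosine kinase in E. coli TKB1, deuterated with Ile Cδ1 methyl 13CH3 labeling, in deuterated 10 mM MES pH 5.5, 2 mM TCEP, 0.03% sodium azide, 100% D2O. 2D 1H-13C HMQC at 700 MHz at 25, 30, 32, 34, 36, 38, 40 and 45 °C. Keq is the population ratio of exchanging species (a) and (b); ΔH0 and ΔS0 come from a linear fit of ln(Keq) vs 1/T.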

pSTAT3 homodimer [2] = test: NMR CSP of pSTAT3 dimer versus uSTAT3; type: binding, human; details: 2D 13C-1H HMQC, 25 °C
pSTAT3 = test: 13C SQ-CPMG relaxation dispersion; set-up: species or system human; details: 35 °C, 600 and 700 MHz, ~170 μM pSTAT3
I568F STAT3 = test: NMR CSP of I568F STAT3 relative to WT; set-up: species or system human; details: 2D 13C-1H HMQC Ile spectra

B1: pSTAT3: Tyr-705-phosphorylated STAT3 (protein)
chain: GQANHPTAAVVTEKQQMLEQHLQDVRKRVQDLEQKMKVVENLQDDFDFNYKTLKSQGDMQDLNGNNQSVTRQKMQQLEQMLTALDQMRRSIVSELAGLLSAMEYVQKTLTDEELADWKRRQQIACIGGPPNICLDRLENWITSLAESQLQTRQQIKKLEELQQKVSYKGDPIVQHRPMLEERIVELFRNLMKSAFVVERQPCMPMHPDRPLVIKTGVQFTTKVRLLVKFPELNYQLKIKVCIDKDSGDVAALRGSRKFNILGTNTKVMNMEESNNGSLSAEFKHLTLREQRCGNGGRANCDASLIVTEELHLITFETEVYHQGLKIDLETHSLPVVVISNICQMPNAWASILWYNMLTNNPKNVNFFTKPPIGTWDQVAEVLSWQFSSTTKRGLSIEQLTTLAEKLLGPGVNYSGCQITWAKFCKENMAGKGFSFWVWLDNIIDLVKKYILALWNEGYIMGFISKERERAILSTKPPGTFLLRFSESSKEGGVTFTWVEKDISGKTQIQSVEPYTKQQLNNMSFAEIIMGYKIMDATNILVSPLVYLYPDIPKEEAFGKYCRPESQEHPEADPGSAAPYLKTKFI
modifications: phosphotyrosine at 705; left off: His6, C-terminal, state not stated
ΔS° of monomer-dimer equilibrium (I568 and I654) (pSTAT3 homodimer [1]; residues I568 (LD) and I654 (SH2)): 47.0 ± 3.7 cal/mol•K
ΔS° of monomer-dimer equilibrium (I653 and I711) (pSTAT3 homodimer [1]; residues I653 and I711): 42.2 ± 1.6 cal/mol•K
CSPs of pSTAT3 dimer (pSTAT3 homodimer [2]): Additional CSPs unique to pSTAT3 were observed at I653 and I711
change in Rex of I568, pSTAT3 dimer versus pY904-bound uSTAT3 (pSTAT3): Larger increases in the Rex of I568 were observed for the dimeric pSTAT3 than for pY904-bound uSTAT3

B2: I568F: HIES associated STAT3 mutation in the LD (protein)
chain: B1 chain with I442F
modifications: left off: His6, C-terminal, state not stated
CSP of I568F mutant relative to WT (I568F STAT3): significant CSP relative to WT protein in all structured domains of STAT3, from the CCD to SH2
